Series [1] concerns Staphylococcus aureus. The series can be described thus: Antibacterial activity against methicillin-resistant Staphylococcus aureus MW2 after 24 hrs by two-fold broth microdilution method. It counts as functional. The settings on record: MW2, 24 h. An outline of the steps: (§1)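 Read-out is the minimum inhibitory concentration against MRSA strain MW2, expressed in μg/mL.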
A general note: Dilution methods test growth across graded concentrations, often in twofold steps.

The nature of series [2]: Cytotoxicity against human HKC8 cells after 24 hrs by WST1 assay. It counts as cell-based. The settings on record: HKC8, 24 h. The method in brief: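 Human HKC-8 cells were exposed to compound, and cytotoxicity was reported as IC₅₀ in μg/mL.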
(Tetrazolium assays rely on reduction of a dye to a coloured formazan, in cell work by metabolically active cells.)

The nature of series [3]: Selectivity index, ratio of IC50 for human HKC8 cells to MIC for methicillin-resistant Staphylococcus aureus MW2. The settings on record: read-out: Selectivity Index. The format is toxicity. An outline of the steps:
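Ratio of the cytotoxic IC50 in human HKC-8 kidney cells to the MIC against MRSA MW2. Both values are in μg/mL and were measured in this work.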

The test system of series [4] is dsDNA. Description: Binding affinity to Rt1 double stranded DNA (unknown origin) at DNA to compound ratio of 1:2.5 to 1:10 after 20 mins by ESI-MS analysis. The format is nucleic-acid assay.
In series [5] the test system is dsDNA. Description: Binding affinity to D2 double stranded DNA (unknown origin) at DNA to compound ratio of 1:2.5 to 1:10 after 20 mins by ESI-MS analysis. The format is nucleic-acid assay.
Series [6] has as its system dsDNA. The series can be described thus: Binding affinity to Dst double stranded DNA (unknown origin) at DNA to compound ratio of 1:2.5 to 1:10 after 20 mins by ESI-MS analysis. The format is nucleic-acid assay.
Series [7] relates to Quadruplex DNA. Description: Binding affinity to ER03 quadruplex DNA (unknown origin) at DNA to compound ratio of 1:2.5 to 1:10 after 20 mins by ESI-MS analysis. The format is nucleic-acid assay.
The subject of the next series is DNA. Description: Binding affinity to ER04 single stranded DNA (unknown origin) at DNA to compound ratio of 1:2.5 to 1:10 after 20 mins by ESI-MS analysis. The format is nucleic-acid assay.
For series [8], the system named is Quadruplex DNA. The series can be described thus: Binding affinity to G5 quadruplex DNA (unknown origin) at DNA to compound ratio of 1:2.5 to 1:10 after 20 mins by ESI-MS analysis. It counts as nucleic-acid assay.
A short description of series [9]: Binding affinity to RNA oligonucleotide (unknown origin). An outline of the steps: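 RNA oligonucleotides were incubated with compound, and adduct formation was examined by ESI mass spectrometry.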
Series [10] in a line: Inhibition of DNA replication in cell-free system at >160 uM using 5'-flap-primed M13 ssDNA template/dNTP pretreated for 5 mins followed by DNA addition and measured after 20 mins by helicase-independent polymerase3 primer extension-strand displacement rolling circle assay. The format is functional. An outline of the steps:
(§2)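 The cell-free bacterial replication system holds all enzymes, ancillary proteins, nucleotide precursors and DNA template needed to duplicate circular bacterial DNA. Covalent reaction with any component would read out as loss of replication.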

A short description of series [11]: Inhibition of DNA replication in cell-free system at <640 uM using 5'-flap-dsDNA template/dNTP after 20 mins by helicase-dependent leading strand rolling circle replication assay. It counts as functional. An outline of the steps: as §2
A short description of series [12]: Inhibition of RNA transcription in cell-free system. The format is functional.
The subject of series [13] is Staphylococcus aureus. Description: Antibacterial activity against methicillin-resistant Staphylococcus aureus MW2. The format is functional. An outline of the steps:
as §1

Molecules are shown by their SMILES. In brackets after ≈: the same amount, converted by molar mass. Activity calls are given as the source filed them.

In the series on Staphylococcus aureus [1], `C=CCSC(=S)c1c(C)nn(-c2ccccc2)c1O` had an MIC of 4 to 8 µg/mL (≈ 13.8 to 27.5 µM). Moreover, the IC50 in series [2] was in the range of 16 to 32 µg/mL (≈ 55.1 to 110 µM). Also, in series [3], the selectivity ratio was 2 to 4.
Molecule `CCCSC(=S)c1c(-c2ccc(C#N)cc2)nn(-c2ccccc2)c1O` gave an MIC against Staphylococcus aureus [1] of 2 µg/mL (≈ 5.27 µM).
Same read-out and setting: as for `CCCSC(=S)c1c(-c2ccc(Br)cc2)nn(-c2ccccc2)c1O`, the figure is 0.5 µg/mL (≈ 1.15 µM).
For `CCCNC(=S)c1c(C)nn(-c2ccccc2)c1O`, the MIC against Staphylococcus aureus [1] was over 64 µg/mL.
`CCCSC(=S)c1c(-c2ccc(C)cc2)nn(-c2ccccc2)c1O` yielded an MIC against Staphylococcus aureus [1] of 1 to 2 µg/mL (≈ 2.71 to 5.43 µM). In series [2], this molecule displayed an IC50 of 8 µg/mL (≈ 21.7 µM). In series [3], the selectivity ratio is 4 to 8.
Take `CCCSC(=S)c1c(C)nn(-c2ccc(C)cc2)c1O`: the MIC in the series on Staphylococcus aureus [1] was determined as 4 µg/mL (≈ 13.1 µM).
On the same count and under the same terms, as for `CCCOC(=O)c1c(C)nn(-c2ccccc2)c1O`, the figure is over 64 µg/mL.
With `CCCSC(=S)c1c(-c2ccc(OC)cc2)nn(-c2ccccc2)c1O`, the MIC in the series with Staphylococcus aureus [1] was 2 µg/mL (≈ 5.2 µM). Also, the IC50 in [2] was 8 µg/mL (≈ 20.8 µM). In addition, the selectivity ratio in series [3] was determined as 4.
`CCCSC(=S)c1c(C)nn(-c2ccc(Cl)cc2)c1O` came in with an MIC with Staphylococcus aureus [1] of 2 to 4 µg/mL (≈ 6.12 to 12.2 µM).
For `CCSC(=S)c1c(C)nn(-c2ccccc2)c1O`, in the series on Staphylococcus aureus [1], inhibition of growth (MIC) required 8 µg/mL (≈ 28.7 µM). This molecule showed an IC50 in series [2] of 8 µg/mL (≈ 28.7 µM). Also, the selectivity ratio in series [3] was found to be 1.
In the series on Staphylococcus aureus [1], `CCCSC(=S)c1c(C)nn(-c2ccc(F)cc2)c1O` came in with an MIC of 2 to 4 µg/mL (≈ 6.44 to 12.9 µM).
Same read-out and setting: as for `CCCSC(=S)c1c(-c2ccc(C(F)(F)F)cc2)nn(-c2ccccc2)c1O`, the figure is 32 to 64 µg/mL (≈ 75.7 to 151 µM).
As to `CCCSC(=S)c1c(C)nn(-c2ccccc2)c1O`, the MIC against Staphylococcus aureus [1] and with Staphylococcus aureus [13] was 4 µg/mL (≈ 13.7 µM) in each case. Further, the IC50 in [2] worked out at 4 µg/mL (≈ 13.7 µM). For the same molecule, the selectivity ratio in [3] turned out to be 1. In addition, the result in the series with dsDNA [4], in the series on dsDNA [5], in the series with dsDNA [6], in the series on Quadruplex DNA [7], with DNA and in the series on Quadruplex DNA [8] was inactive. Also, the result in [9] was inactive. Further, the inhibition result in series [10] is “Active”. In addition, the inhibition entry in series [11] and in [12] was “inactive” each time.
With `CSC(=S)c1c(C)nn(-c2ccccc2)c1O`, in the series on Staphylococcus aureus [1], the MIC was 16 µg/mL (≈ 60.5 µM). Moreover, the IC50 in series [2] came out at 16 µg/mL (≈ 60.5 µM). The selectivity ratio in series [3] was determined as 1.
In the case of `CCCSC(=S)c1c(-c2ccc(F)cc2)nn(-c2ccccc2)c1O`, the MIC with Staphylococcus aureus [1] was found to be 1 µg/mL (≈ 2.68 µM). The same molecule displayed an IC50 in series [2] of 4 µg/mL (≈ 10.7 µM). The selectivity ratio in [3] was determined as 4.
In turn, `Cc1nn(-c2ccccc2)c(O)c1C(=S)Sc1cccnc1` returned an MIC against Staphylococcus aureus [1] of 16 to 32 µg/mL (≈ 48.9 to 97.7 µM).
Take `CSC(SC)=C1C(=O)N(c2ccccc2)N=C1C`: the MIC in the series on Staphylococcus aureus [1] was over 64 µg/mL.
For `CCCSC(=S)c1c(-c2ccccc2)nn(-c2ccccc2)c1O`, the MIC against Staphylococcus aureus [1] worked out at 2 µg/mL (≈ 5.64 µM). In series [2], this molecule came in with an IC50 of 32 µg/mL (≈ 90.3 µM). Also, the selectivity ratio in [3] was 16.
The matching figures for `CCCSC(=S)c1c(-c2ccc(Cl)cc2)nn(-c2ccccc2)c1O`: 0.5 to 1 µg/mL (≈ 1.29 to 2.57 µM), 4 µg/mL (≈ 10.3 µM) and 4 to 8.
As for `CCCSC(=S)c1c(-c2ccc([N+](=O)[O-])cc2)nn(-c2ccccc2)c1O`, in the series with Staphylococcus aureus [1], 1 µg/mL (≈ 2.5 µM) was the least that counted as inhibitory (MIC). For the same molecule, the midpoint of inhibition in series [2], the IC50, lay at 0.5 µg/mL (≈ 1.25 µM). Moreover, the selectivity ratio in series [3] worked out at 0.5.
The matching figures for `CCCCSC(=S)c1c(C)nn(-c2ccccc2)c1O`: 2 to 4 µg/mL (≈ 6.53 to 13.1 µM), 4 µg/mL (≈ 13.1 µM) and 1 to 2.
Take `CCCSC(=S)c1c(C)nn(-c2ccc(C#N)cc2)c1O`: inhibition of growth in the series with Staphylococcus aureus [1] (MIC) required 2 µg/mL (≈ 6.3 µM).
The molecule `CCCSC(=S)c1c(C)nn(-c2ccc(Br)cc2)c1O` came in with an MIC in the series with Staphylococcus aureus [1] of 1 to 2 µg/mL (≈ 2.69 to 5.39 µM).
The molecule `CCCSC(=S)c1c(C)nn(-c2ccc([N+](=O)[O-])cc2)c1O` had an MIC in the series on Staphylococcus aureus [1] of 0.5 to 1 µg/mL (≈ 1.48 to 2.96 µM). In [2], the IC50 lay in the range of 0.5 to 1 µg/mL (≈ 1.48 to 2.96 µM). For the same molecule, in series [3], the selectivity ratio was determined as 1.
Regarding `CCCNC(=O)c1c(C)nn(-c2ccccc2)c1O`, the MIC in the series with Staphylococcus aureus [1] is over 64 µg/mL.
The molecule `CCCSC(=S)c1c(C)nn(-c2ccc(OC)cc2)c1O` displayed an MIC with Staphylococcus aureus [1] of 8 µg/mL (≈ 24.8 µM).
In turn, `Cc1nn(-c2ccccc2)c(O)c1C(=S)SCc1ccccc1` returned an MIC against Staphylococcus aureus [1] of 2 to 4 µg/mL (≈ 5.87 to 11.7 µM). For the same molecule, in [2], the midpoint of inhibition, the IC50, lay at 32 µg/mL (≈ 94 µM). In addition, the selectivity ratio in series [3] is 8 to 16.

A word on the MIC: it is the smallest concentration in the dilution series that meets the test's criterion for growth inhibition. Read a high MIC as weaker potency. A word on the IC50: it is the midpoint of a concentration-inhibition curve. Low values mean greater potency, high ones weaker potency.

Values taken from ChEMBL document CHEMBL4261610, “Structure-activity relationships of pyrazole-4-carbodithioates as antibacterials against methicillin-resistant Staphylococcus aureus” (Bioorg Med Chem Lett, 2018).
